Source: ChEMBL document CHEMBL1133492, “Design, synthesis, and biological evaluation of fluoronitrophenyl substituted folate analogues as potential inhibitors of GAR transformylase and AICAR transformylase” (Bioorg Med Chem Lett, 2000)
Calls of active or inactive are those of the source. No cut-off for these calls is given here.

Tests used:
CCRF-CEM [1] = assay: Cytotoxicity in the absence of hypoxanthine and presence of thymidine against CCRF-CEM cell line; format: functional, cell-based; conditions: Homo sapiens
Method in brief: (§1)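 CCRF-CEM cells were grown in purine- and pyrimidine-free medium, with thymidine and/or hypoxanthine added or omitted as each line specifies. The cytotoxic potency was reported as an IC50 (µM).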

CCRF-CEM [2] = assay: Cytotoxicity in the absence of thymidine and hypoxanthine against CCRF-CEM cell line; format: functional, cell-based; conditions: Homo sapiens; method in brief: as §1
CCRF-CEM [3] = assay: Cytotoxicity in the absence of thymidine and presence of hypoxanthine against CCRF-CEM cell line; format: functional, cell-based; conditions: Homo sapiens; method in brief: as §1
CCRF-CEM [4] = assay: Cytotoxicity in the presence of thymidine and hypoxanthine against CCRF-CEM cell line; format: functional, cell-based; conditions: Homo sapiens; method in brief: as §1
[5] = target: T1, Trifunctional purine biosynthetic protein adenosine-3 (Homo sapiens) (UniProt P22102); assay: In vitro inhibitory activity against Glycinamide ribonucleotide transformylase (GAR Tfase) after 6 hr at 250 uM; format: functional
T1 sequence (whole entry): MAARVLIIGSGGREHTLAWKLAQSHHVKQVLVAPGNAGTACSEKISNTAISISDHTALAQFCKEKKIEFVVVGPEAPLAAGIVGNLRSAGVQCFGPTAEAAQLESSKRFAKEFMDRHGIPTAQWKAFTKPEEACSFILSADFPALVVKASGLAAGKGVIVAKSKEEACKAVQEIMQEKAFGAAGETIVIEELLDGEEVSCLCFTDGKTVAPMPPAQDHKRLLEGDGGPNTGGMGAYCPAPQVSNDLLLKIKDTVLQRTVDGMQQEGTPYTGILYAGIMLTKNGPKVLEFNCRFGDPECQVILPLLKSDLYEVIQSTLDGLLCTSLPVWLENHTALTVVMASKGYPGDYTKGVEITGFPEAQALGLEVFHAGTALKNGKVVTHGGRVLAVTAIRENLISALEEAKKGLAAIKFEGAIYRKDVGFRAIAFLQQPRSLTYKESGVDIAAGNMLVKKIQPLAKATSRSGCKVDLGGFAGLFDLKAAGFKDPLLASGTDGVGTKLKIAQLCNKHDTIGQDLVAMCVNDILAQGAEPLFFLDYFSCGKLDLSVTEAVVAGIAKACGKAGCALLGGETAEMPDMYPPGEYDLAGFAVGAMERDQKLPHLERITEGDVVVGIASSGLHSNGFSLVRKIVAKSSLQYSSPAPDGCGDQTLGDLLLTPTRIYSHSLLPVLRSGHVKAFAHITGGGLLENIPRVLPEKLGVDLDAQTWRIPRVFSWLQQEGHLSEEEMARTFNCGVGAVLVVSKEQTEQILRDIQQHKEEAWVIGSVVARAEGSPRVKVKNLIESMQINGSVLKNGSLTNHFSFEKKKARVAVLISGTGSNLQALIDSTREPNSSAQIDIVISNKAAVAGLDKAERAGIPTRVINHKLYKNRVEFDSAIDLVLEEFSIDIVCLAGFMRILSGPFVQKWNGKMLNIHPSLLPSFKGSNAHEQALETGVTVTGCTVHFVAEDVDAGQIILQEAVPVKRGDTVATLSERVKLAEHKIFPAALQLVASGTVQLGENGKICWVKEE

[6] = target: T1, Trifunctional purine biosynthetic protein adenosine-3 (Homo sapiens); assay: In vitro inhibitory activity against Glycinamide ribonucleotide transformylase (GAR Tfase) after 30 min at 250 uM; Not active
[7] = target: T1, Trifunctional purine biosynthetic protein adenosine-3 (Homo sapiens); assay: In vitro inhibitory activity against Glycinamide ribonucleotide transformylase (GAR Tfase) after 3 min at 250 uM; Not active
[8] = target: Bifunctional purine biosynthesis protein ATIC (Homo sapiens, UniProt P31939); assay: In vitro inhibitory activity against Aminoimidazole carboxamide ribonucleotide transformylase after 12 hr at 250 uM; Not active
Chain of Bifunctional purine biosynthesis protein ATIC (P31939 whole entry, looked up): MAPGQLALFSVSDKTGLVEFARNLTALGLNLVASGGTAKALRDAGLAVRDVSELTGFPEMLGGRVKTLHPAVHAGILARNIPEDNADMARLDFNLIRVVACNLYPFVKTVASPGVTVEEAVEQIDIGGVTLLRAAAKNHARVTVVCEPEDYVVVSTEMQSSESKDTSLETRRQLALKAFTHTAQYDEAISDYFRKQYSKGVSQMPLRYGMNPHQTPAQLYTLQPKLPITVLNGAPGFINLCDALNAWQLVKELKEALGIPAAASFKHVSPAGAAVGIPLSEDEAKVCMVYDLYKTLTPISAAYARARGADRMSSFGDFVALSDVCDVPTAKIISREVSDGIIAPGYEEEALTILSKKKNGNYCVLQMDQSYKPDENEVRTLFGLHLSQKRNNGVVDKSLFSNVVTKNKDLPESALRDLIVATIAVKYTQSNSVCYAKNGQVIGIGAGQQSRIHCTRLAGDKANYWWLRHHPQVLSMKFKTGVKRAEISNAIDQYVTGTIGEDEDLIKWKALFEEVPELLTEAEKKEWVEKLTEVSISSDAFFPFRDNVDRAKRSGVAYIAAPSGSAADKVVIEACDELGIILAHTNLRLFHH

Structure (SMILES): Nc1nc(N)c(CCCNc2ccc([N+](=O)[O-])c(F)c2F)c(O)n1
- IC50 (CCRF-CEM [1]): 68 µM
- IC50 (CCRF-CEM [2]): 76 µM
- IC50 (CCRF-CEM [3]): 76 µM
- IC50 (CCRF-CEM [4]): 73 µM
- inhibition [5]: 59%
- inhibition [6]: inactive
- inhibition [7]: inactive
- inhibition [8]: inactive
